ChEMBL document CHEMBL1141860, “Synthesis and monoamine transporter affinity of 3-aryl substituted trop-2-enes” (Bioorg Med Chem Lett, 2005)

What was measured:
[1] = target: Monoamine transporters; Norepinephrine & dopamine (Homo sapiens) (UniProt Q01959+P23975); experiment: Selectivity for human DAT over human NET; format: protein assay
[2] = target: Monoamine transporters; serotonin & dopamine (Homo sapiens) (UniProt P31645+Q01959); experiment: Selectivity for human DAT over human SERT; format: protein assay
[3] = target: Sodium-dependent dopamine transporter (Homo sapiens, UniProt Q01959); experiment: Displacement of [3H]WIN-35428 from human DAT
[4] = target: Sodium-dependent serotonin transporter (Homo sapiens, UniProt P31645); experiment: Displacement of [3H]Citalopram from human SERT
Summary of the method: (§1)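 Competitive radioligand binding at human transporters. The tritiated standard ligand matched each transporter: WIN-35,428 for DAT, citalopram for SERT, and nisoxetine for NET.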

[5] = target: Sodium-dependent noradrenaline transporter (Homo sapiens, UniProt P23975); experiment: Displacement of [3H]nisoxetine from human NET; summary of the method: as §1
[6] = target: Serotonin and norepinephrine transporters (SERT/NET) (Homo sapiens) (UniProt P31645+P23975); experiment: Selectivity for human SERT over human NET; format: protein assay
Sequence of Serotonin and norepinephrine transporters (SERT/NET) (Homo sapiens) (P23975 whole entry, looked up): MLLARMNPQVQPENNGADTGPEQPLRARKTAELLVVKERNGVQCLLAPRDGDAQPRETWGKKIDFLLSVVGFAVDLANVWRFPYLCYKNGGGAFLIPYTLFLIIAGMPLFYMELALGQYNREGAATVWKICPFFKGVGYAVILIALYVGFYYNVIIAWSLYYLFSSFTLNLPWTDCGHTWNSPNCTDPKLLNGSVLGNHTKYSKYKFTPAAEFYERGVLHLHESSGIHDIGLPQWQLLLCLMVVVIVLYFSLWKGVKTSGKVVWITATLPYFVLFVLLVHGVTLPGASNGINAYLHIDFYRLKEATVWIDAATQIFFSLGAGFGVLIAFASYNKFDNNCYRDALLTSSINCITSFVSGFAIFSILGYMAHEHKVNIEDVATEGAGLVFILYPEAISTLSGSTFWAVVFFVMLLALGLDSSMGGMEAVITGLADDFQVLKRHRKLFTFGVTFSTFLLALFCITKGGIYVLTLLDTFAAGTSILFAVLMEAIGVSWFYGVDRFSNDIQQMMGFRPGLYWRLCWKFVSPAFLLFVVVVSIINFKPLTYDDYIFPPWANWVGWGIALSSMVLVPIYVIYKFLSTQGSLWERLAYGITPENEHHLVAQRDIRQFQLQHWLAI
Sequence of Serotonin and norepinephrine transporters (SERT/NET) (Homo sapiens) (P31645 whole entry, looked up): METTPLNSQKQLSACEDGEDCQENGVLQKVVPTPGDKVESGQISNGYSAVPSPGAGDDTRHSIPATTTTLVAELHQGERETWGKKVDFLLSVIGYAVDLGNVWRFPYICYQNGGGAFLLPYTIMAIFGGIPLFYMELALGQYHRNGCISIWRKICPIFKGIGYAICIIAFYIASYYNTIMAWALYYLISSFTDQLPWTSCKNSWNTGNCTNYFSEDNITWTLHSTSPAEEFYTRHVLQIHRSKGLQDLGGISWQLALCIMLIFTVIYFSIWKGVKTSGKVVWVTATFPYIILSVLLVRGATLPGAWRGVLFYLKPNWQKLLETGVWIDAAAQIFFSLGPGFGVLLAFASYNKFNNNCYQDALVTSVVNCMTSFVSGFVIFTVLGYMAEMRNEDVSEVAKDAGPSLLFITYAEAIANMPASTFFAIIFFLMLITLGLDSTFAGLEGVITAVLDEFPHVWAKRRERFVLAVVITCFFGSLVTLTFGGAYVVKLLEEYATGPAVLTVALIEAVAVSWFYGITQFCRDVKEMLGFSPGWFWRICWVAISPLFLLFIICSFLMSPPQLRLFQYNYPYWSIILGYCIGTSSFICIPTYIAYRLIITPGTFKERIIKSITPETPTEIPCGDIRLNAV

Sequence of Monoamine transporters; Norepinephrine & dopamine (Homo sapiens) (P23975 whole entry, looked up): as the sequence (P23975 whole entry, looked up) above
Sequence of Monoamine transporters; Norepinephrine & dopamine (Homo sapiens) (Q01959 whole entry, looked up): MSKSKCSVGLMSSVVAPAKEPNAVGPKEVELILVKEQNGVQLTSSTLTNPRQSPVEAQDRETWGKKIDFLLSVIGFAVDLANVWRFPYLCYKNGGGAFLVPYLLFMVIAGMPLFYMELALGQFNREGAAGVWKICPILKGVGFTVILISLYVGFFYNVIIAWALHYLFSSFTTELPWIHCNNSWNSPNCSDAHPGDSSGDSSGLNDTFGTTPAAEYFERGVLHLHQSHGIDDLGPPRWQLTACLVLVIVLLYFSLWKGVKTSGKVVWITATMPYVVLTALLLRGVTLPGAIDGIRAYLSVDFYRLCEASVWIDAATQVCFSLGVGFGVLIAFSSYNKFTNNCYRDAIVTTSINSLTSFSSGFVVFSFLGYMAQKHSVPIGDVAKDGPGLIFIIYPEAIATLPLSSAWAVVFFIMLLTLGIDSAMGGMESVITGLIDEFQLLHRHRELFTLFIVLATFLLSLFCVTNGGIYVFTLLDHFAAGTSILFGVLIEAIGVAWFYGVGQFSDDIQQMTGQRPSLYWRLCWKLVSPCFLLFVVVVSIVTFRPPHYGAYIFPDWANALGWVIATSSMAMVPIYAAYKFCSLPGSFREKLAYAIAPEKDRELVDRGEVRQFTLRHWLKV
Sequence of Sodium-dependent noradrenaline transporter (P23975 whole entry): as the sequence (P23975 whole entry, looked up) above
Sequence of Sodium-dependent serotonin transporter (P31645 whole entry): as the sequence (P31645 whole entry, looked up) above
Sequence of Monoamine transporters; serotonin & dopamine (Homo sapiens) (P31645 whole entry, looked up): as above
Sequence of Monoamine transporters; serotonin & dopamine (Homo sapiens) (Q01959 whole entry, looked up): as the sequence (Q01959 whole entry, looked up) above
Sequence of Sodium-dependent dopamine transporter (Q01959 whole entry): as the sequence (Q01959 whole entry, looked up) above

SMILES | Ratio IC50 [1] | Ratio IC50 [2] | IC50 [3] | IC50 [4] | IC50 [5] | Ratio IC50 [6]
CN1C2CCC1CC(O)(c1cccc(-c3ccccc3)c1)C2 (centres undefined) | 0.53 | 5.81 | 21.9 µM | 3.77 µM | 41.5 µM | 0.091
CN1C2C=C(c3ccccc3-c3ccccc3)CC1CC2 (centres undefined) | 1.44 | 5.4 |  | 1.71 µM | 6.43 µM | 0.27
CN1C2CCC1CC(O)(c1ccccc1-c1ccccc1)C2 (centres undefined) | 0.06 | 1.58 | 3.98 µM | 2.52 µM | 66.3 µM | 0.038
CN1C2C=C(c3cccc(-c4ccccc4)c3)CC1CC2 (centres undefined) | 0.314 | 10.8 | 7.22 µM | 0.67 µM | 23 µM | 0.029
CN1C2C=C(c3ccc4c(c3)Cc3ccccc3-4)CC1CC2 (centres undefined) | 0.23 | 52.2 | 0.757 µM | 0.0145 µM | 3.36 µM | 0.0043
CN1C2CCC1CC(O)(C1c3ccccc3-c3ccccc31)C2 (centres undefined) | 0.0034 | 0.015 | 0.543 µM | 35.4 µM | 158 µM | 0.22
CN1C2C=C(C3c4ccccc4-c4ccccc43)CC1CC2 (centres undefined) | 0.113 | 13.6 | 9.35 µM | 0.69 µM | 82.7 µM | 0.0083
CN1C2CCC1CC(O)(C1c3ccccc3-c3ccc(Br)cc31)C2 (centres undefined) | 0.27 | 6.5 | 16.8 µM | 2.57 µM | 62.6 µM | 0.041
CN1C2C=C(c3c[nH]c4ccccc34)CC1CC2 (centres undefined) | 0.15 | 8.3 | 0.603 µM | 0.0726 µM | 3.96 µM | 0.018
C[N+]1(CCl)C2C=C(c3ccccc3-c3ccccc3)CC1CC2 (centres undefined) | 33.2 | 4.2 | 67 µM | 16.1 µM | 2.02 µM | 8
